Data published in ChEMBL document CHEMBL1144410, “Synthesis of 3-arylpiperazinylalkylpyrrolo[3,2-d]pyrimidine-2,4-dione derivatives as novel, potent, and selective alpha1-adrenoceptor ligands” (J Med Chem, 2005).

Experiments:
[1] = target: T1, Adrenergic receptor alpha-1 (Rattus norvegicus, UniProt P15823+P23944+P43140); experiment: Inhibition of [3H]prazosin binding to Alpha-1 adrenergic receptor from rat cortex
T1 sequence (P15823 whole entry): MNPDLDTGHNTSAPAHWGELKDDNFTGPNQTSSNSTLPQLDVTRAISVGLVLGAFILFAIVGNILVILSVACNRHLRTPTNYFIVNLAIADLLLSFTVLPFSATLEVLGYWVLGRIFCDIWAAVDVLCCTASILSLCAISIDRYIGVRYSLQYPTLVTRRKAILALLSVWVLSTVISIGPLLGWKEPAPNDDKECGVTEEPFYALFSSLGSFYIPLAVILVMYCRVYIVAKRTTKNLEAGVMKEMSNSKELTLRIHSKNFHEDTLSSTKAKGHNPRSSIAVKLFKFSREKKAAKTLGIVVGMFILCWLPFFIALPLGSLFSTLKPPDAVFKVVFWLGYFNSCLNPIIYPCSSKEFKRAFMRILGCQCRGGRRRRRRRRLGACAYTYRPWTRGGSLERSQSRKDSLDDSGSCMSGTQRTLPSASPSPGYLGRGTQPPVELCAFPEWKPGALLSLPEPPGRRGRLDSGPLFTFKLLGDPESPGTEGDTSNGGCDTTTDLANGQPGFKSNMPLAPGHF
T1 sequence (P23944 whole entry): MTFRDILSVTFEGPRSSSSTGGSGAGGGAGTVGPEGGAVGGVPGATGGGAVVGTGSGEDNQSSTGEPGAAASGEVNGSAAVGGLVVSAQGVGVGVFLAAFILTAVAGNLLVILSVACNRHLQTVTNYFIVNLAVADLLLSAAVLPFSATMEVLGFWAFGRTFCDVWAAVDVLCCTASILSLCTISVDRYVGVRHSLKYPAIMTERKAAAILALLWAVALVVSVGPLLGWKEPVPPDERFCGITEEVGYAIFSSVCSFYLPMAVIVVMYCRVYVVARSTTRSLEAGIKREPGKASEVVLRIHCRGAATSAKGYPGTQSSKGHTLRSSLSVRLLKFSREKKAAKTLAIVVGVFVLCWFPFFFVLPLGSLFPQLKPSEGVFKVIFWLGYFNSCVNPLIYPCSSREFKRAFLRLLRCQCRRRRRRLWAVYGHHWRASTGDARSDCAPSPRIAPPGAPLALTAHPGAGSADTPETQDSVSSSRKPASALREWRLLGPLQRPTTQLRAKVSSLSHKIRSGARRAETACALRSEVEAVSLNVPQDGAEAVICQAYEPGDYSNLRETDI
T1 sequence (P43140 whole entry): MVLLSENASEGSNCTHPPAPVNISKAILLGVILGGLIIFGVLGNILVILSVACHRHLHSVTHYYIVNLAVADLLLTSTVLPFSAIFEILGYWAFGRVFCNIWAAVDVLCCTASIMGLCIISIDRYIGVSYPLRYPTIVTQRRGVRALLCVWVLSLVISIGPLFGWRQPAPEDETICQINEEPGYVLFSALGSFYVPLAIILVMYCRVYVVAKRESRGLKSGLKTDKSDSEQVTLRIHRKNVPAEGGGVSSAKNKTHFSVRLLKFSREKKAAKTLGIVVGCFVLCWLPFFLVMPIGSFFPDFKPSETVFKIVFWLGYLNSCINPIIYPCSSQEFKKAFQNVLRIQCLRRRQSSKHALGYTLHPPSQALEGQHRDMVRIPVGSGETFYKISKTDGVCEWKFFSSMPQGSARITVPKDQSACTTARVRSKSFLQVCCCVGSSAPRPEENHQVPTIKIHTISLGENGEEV
Procedure, shortened: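 Prepared membranes resuspended in 50 mM Tris-HCl pH 7.7 with 10 µM pargyline and 0.1% ascorbic acid. [3H]prazosin 0.2 nM final, 30 min, 25 °C; nonspecific binding with 3 µM phentolamine. Bound ligand collected on GF/B filters, counted by liquid scintillation. Ki derived from IC50 of dose-inhibition curves; mean ± SD of three separate experiments.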

[2] = target: Serotonin 1a (5-HT1a) receptor/Adrenergic receptor alpha-1 (Rattus norvegicus) (UniProt P15823+P23944+P43140+P19327); experiment: Relative binding affinity for 5-hydroxytryptamine 1A and Alpha-1 adrenergic receptors; format: protein assay
[3] = target: T2, 5-hydroxytryptamine receptor 1A (Rattus norvegicus, UniProt P19327); experiment: Inhibition of [3H]8-OH-DPAT binding to 5-hydroxytryptamine 1A receptor from rat hippocampus; format: tissue-based
T2 sequence (P19327 whole entry): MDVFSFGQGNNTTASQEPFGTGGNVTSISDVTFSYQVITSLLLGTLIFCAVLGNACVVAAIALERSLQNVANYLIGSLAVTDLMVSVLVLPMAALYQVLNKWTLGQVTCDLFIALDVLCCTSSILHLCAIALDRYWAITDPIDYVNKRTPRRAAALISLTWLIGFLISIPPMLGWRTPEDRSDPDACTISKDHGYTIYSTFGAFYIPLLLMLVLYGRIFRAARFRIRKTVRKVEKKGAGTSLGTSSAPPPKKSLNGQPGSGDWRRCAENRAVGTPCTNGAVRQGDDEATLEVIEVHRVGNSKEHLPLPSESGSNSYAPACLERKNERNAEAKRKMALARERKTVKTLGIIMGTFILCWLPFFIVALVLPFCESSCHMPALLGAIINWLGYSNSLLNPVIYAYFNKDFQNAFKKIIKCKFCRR
Procedure, shortened: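 Membranes: tissue homogenized in ice-cold 50 mM Tris-HCl pH 7.4, spun 50000g, preincubated 37 °C 10 min, washed. Incubation buffer 50 mM Tris-HCl pH 7.7, 10 µM pargyline, 4 mM CaCl2. [3H]8-OH-DPAT 1 nM final, 30 min, 25 °C; nonspecific with 10 µM 5-HT. Stopped by GF/B filtration, scintillation counting. IC50 from dose-inhibition curves, converted to Ki; mean ± SD of three experiments.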

D(1A) dopamine receptor = D(1A) dopamine receptor (Rattus norvegicus, UniProt P18901); experiment: Inhibition of [3H]SCH-23390 binding to Dopamine receptor D1 from rat striatum
Sequence of D(1A) dopamine receptor (P18901 whole entry): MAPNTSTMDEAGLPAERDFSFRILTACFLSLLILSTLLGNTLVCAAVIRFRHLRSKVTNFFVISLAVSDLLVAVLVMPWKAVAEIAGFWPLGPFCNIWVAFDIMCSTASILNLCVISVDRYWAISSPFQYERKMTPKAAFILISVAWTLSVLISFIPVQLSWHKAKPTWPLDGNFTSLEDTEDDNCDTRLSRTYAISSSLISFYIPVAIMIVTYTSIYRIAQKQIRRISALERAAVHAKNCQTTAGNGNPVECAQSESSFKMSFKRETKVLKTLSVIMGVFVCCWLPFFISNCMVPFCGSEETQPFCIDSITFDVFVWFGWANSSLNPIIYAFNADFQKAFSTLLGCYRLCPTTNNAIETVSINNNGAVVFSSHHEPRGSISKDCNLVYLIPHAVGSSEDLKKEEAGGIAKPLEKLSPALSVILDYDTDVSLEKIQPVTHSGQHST
Procedure, shortened: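 Ligand was [3H]SCH23390 at 0.4 nM final, 15 min, 25 °C; nonspecific binding defined with 10 µM (-)-cis-flupentixol. Filtration on GF/B, liquid scintillation counting. IC50 fitted, Ki derived; mean ± SD, n=3.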

D(2) dopamine receptor = D(2) dopamine receptor (Rattus norvegicus, UniProt P61169); experiment: Inhibition of [3H]spiperone binding to Dopamine receptor D2 from rat striatum
Sequence of D(2) dopamine receptor (P61169 whole entry): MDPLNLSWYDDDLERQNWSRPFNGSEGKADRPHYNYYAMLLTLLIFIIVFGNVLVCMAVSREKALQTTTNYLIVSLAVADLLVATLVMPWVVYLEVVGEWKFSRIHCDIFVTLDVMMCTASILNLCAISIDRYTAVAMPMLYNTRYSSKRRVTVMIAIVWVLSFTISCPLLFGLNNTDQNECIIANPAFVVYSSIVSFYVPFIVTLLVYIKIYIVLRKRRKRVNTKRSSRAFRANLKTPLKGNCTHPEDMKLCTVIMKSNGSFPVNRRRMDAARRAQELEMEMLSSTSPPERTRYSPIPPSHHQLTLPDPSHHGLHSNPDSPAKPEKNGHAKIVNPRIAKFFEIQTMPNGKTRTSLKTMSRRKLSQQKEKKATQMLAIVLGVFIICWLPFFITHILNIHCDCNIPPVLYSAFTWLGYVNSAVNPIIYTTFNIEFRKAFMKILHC
Procedure, shortened: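 Membrane incubation in 50 mM Tris-HCl pH 7.1 with 10 µM pargyline, 120 mM NaCl, 5 mM KCl, 2 mM CaCl2, 1 mM MgCl2 and 0.1% ascorbic acid. [3H]spiperone 0.2 nM final, 15 min at 37 °C; 100 µM (-)-sulpiride for nonspecific binding. Vacuum filtration through GF/B, scintillation counting; Ki from IC50 of dose-inhibition curves, mean ± SD of three runs.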

Rattus norvegicus [4] = organism: Rattus norvegicus; experiment: Relative binding affinity for Dopamine D1 and Alpha-1 adrenergic receptors
Rattus norvegicus [5] = organism: Rattus norvegicus; experiment: Relative binding affinity for Dopamine D2 and Alpha-1 adrenergic receptors

| SMILES | Ki [1] [µM] | Ratio [2] | Ki [3] [µM] | Ki (D(1A) dopamine receptor) [µM] | Ki (D(2) dopamine receptor) [µM] | Ratio (Rattus norvegicus [4]) | Ratio (Rattus norvegicus [5]) |
| --- | --- | --- | --- | --- | --- | --- | --- |
| COc1ccccc1N1CCN(CCn2c(=O)[nH]c3cc(-c4ccccc4Cl)[nH]c3c2=O)CC1 | 0.00076 | 21 | 0.0161 |  |  |  |  |
| O=c1[nH]c2c([nH]c3ccccc32)c(=O)n1CCN1CCN(c2ccccc2Cl)CC1 | 0.00053 | > 15000 | > 10 |  |  |  |  |
| O=c1[nH]c2cc(-c3ccc(Cl)cc3)[nH]c2c(=O)n1CCN1CCN(c2ccccc2Cl)CC1 | 0.0117 | > 800 | > 10 | > 10 | > 10 | > 800 | > 800 |
| COc1ccccc1N1CCN(CCn2c(=O)[nH]c3cc(-c4ccc(C)cc4)[nH]c3c2=O)CC1 | 0.00205 | > 4500 | > 10 | > 10 | 0.0199 | > 4500 | 9.7 |
| COc1ccccc1N1CCN(CCn2c(=O)[nH]c3cc(-c4ccc(Cl)cc4)[nH]c3c2=O)CC1 | 0.00768 | > 1000 | > 10 | > 10 | 0.00364 | > 1000 | 0.47 |
| COc1ccccc1N1CCN(CCCn2c(=O)[nH]c3cc(-c4ccc(C)cc4)[nH]c3c2=O)CC1 | 0.04788 | 1.73 | 0.083 |  |  |  |  |
| COc1ccccc1N1CCN(CCn2c(=O)[nH]c3cc[nH]c3c2=O)CC1 | 0.00231 | 282 | 0.651 |  |  |  |  |
| O=c1[nH]c2cc(-c3ccccc3)[nH]c2c(=O)n1CCCN1CCN(c2ccccc2Cl)CC1 | 0.06237 | 2.1 | 0.13 |  |  |  |  |
| COc1ccccc1N1CCN(CCCn2c(=O)[nH]c3cc(-c4ccccc4)[nH]c3c2=O)CC1 | 0.00123 | 18 | 0.0224 |  |  |  |  |
| COc1ccccc1N1CCN(CCn2c(=O)[nH]c3cc(-c4ccccc4)[nH]c3c2=O)CC1 | 0.00052 | 46 | 0.024 |  |  |  |  |
| COc1ccccc1N1CCN(CCn2c(=O)[nH]c3c([nH]c4ccccc43)c2=O)CC1 |  | 238 |  |  |  |  |  |
| O=c1[nH]c2cc[nH]c2c(=O)n1CCCN1CCN(c2ccccc2Cl)CC1 | 0.05978 | 6.3 | 0.376 |  |  |  |  |
| Cc1ccc(-c2cc3[nH]c(=O)n(CCCN4CCN(c5ccccc5Cl)CC4)c(=O)c3[nH]2)cc1 | 0.1101 | > 90 | > 10 |  |  |  |  |
| Cc1ccc(-c2cc3[nH]c(=O)n(CCN4CCN(c5ccccc5Cl)CC4)c(=O)c3[nH]2)cc1 | 0.01726 | > 500 | > 10 | > 10 | > 10 | > 500 | > 500 |
| COc1ccc(-c2cc3[nH]c(=O)n(CCN4CCN(c5ccccc5Cl)CC4)c(=O)c3[nH]2)cc1 | 0.0034 | > 2500 | > 10 | > 10 | 0.00223 | > 2500 | 0.65 |
| COc1ccccc1N1CCN(CCCn2c(=O)[nH]c3cc[nH]c3c2=O)CC1 | 0.02801 | 6.9 | 0.193 |  |  |  |  |
| O=c1[nH]c2cc(-c3ccccc3)[nH]c2c(=O)n1CCN1CCN(c2ccccc2Cl)CC1 | 0.00108 | 32 | 0.035 |  |  |  |  |
| COc1ccccc1N1CCN(CCn2c(=O)[nH]c3cc(-c4cccc(Cl)c4)[nH]c3c2=O)CC1 | 0.01932 | 0.87 | 0.0169 |  |  |  |  |
| COc1ccc(N2CCN(CCn3c(=O)[nH]c4cc(-c5ccccc5)[nH]c4c3=O)CC2)cc1 | > 10 |  | > 10 |  |  |  |  |
| O=c1[nH]c2cc(-c3ccccc3Cl)[nH]c2c(=O)n1CCN1CCN(c2ccccc2Cl)CC1 | 0.00046 | > 20000 | > 10 | > 10 | 0.0278 | > 20000 | 60 |
| O=c1[nH]c2cc[nH]c2c(=O)n1CCN1CCN(c2ccccc2Cl)CC1 | 0.00094 | 594 | 0.559 | > 10 | 0.322 | > 10000 | 343 |
